Broadly, the IC50 is the concentration that inhibits the measured activity by half. For orientation: inhibition means the change of the read-out against control, counted positive when it falls.

Each structure is given as a SMILES string.

Data set [1] has as its system Trypanosoma cruzi. Nature of the data set: Antimicrobial activity against Trypanosoma cruzi. The format is functional. The conditions noted are these: read-out: ED50 (the source's name).
Data set [2] relates to Trypanosoma cruzi. Nature of the data set: Antimicrobial activity against Trypanosoma cruzi CL amastigotes infected in african green monkey Vero cells measured on day 3 by fluorescence assay. The format is functional. Particulars: 72 h, read-out: ED50 (the source's name). An outline of the steps: (§1)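 Vero cells were gamma-irradiated (2,000 Rads), seeded at 3.4×10^4/well in RPMI with 10% FBS, and incubated overnight at 35 °C, 7% CO2. […] Compounds were given in serial dilutions (1.56–25 μM), each in quadruplicate, with benznidazole (0.39–6.25 μM) as reference. Fluorescence was read on day 3 post-infection, and IC50 was obtained by non-linear regression.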

Data set [3] relates to Toxoplasma gondii. Nature of the data set: Antimicrobial activity against Toxoplasma gondii tachyzoites expressing red fluorescence protein infected in hTerT cells measured daily by fluorescence assay. The format is functional. The conditions noted are these: read-out: ED50 (the source's name). The method in brief: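 Tachyzoites expressing red fluorescent protein, maintained in hTerT cells in DMEM-HG with 1% FBS, 2 mM glutamine, 1 mM pyruvate, 37 °C, 5% CO2. Confluent hTerT monolayers infected with 10^4 filtered, needle-passed tachyzoites/well. Drugs serially diluted in the same medium. Fluorescence read daily from the bottom (ex 510, em 540 nm).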

A short description of data set [4]: […]. The arrangement: species or system Trypanosoma cruzi.
Data set [5] can be described thus: Cytotoxicity against hTerT cells. Particulars: human. The format is cell-based. An outline of the steps: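 Toxicity toward hTerT host cells was judged by visual inspection during the tachyzoite growth assay. Cells were in DMEM-HG with 1% FBS at 37 °C, 5% CO2.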
Data set [6] relates to Vero. The data set can be described thus: Cytotoxicity against african green monkey Vero cells at 25 uM. The format is cell-based. The conditions noted are these: chlorocebus sabaeus. An outline of the steps:
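Host-cell toxicity toward irradiated, T. cruzi-infected Vero cells was judged by visual inspection during the amastigote assay. Drugs went up to 25 μM in RPMI with 10% FBS at 35 °C, 7% CO2, over 3 days.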

Data set [7] has as its system Trypanosoma cruzi. The data set can be described thus: Ratio of compound activity to WC-9 activity for Trypanosoma cruzi amastigotes. In kind it is functional.
The subject of data set [8] is Trypanosoma cruzi. The data set can be described thus: Antimicrobial activity against Trypanosoma cruzi amastigotes. The format is functional. Particulars: read-out: ED50 (the source's name). The method in brief:
as §1

Data set [9] deals with T1, Farnesyl diphosphate synthase (Toxoplasma gondii, UniProt Q197X6).
T1 sequence (Q197X6 whole entry): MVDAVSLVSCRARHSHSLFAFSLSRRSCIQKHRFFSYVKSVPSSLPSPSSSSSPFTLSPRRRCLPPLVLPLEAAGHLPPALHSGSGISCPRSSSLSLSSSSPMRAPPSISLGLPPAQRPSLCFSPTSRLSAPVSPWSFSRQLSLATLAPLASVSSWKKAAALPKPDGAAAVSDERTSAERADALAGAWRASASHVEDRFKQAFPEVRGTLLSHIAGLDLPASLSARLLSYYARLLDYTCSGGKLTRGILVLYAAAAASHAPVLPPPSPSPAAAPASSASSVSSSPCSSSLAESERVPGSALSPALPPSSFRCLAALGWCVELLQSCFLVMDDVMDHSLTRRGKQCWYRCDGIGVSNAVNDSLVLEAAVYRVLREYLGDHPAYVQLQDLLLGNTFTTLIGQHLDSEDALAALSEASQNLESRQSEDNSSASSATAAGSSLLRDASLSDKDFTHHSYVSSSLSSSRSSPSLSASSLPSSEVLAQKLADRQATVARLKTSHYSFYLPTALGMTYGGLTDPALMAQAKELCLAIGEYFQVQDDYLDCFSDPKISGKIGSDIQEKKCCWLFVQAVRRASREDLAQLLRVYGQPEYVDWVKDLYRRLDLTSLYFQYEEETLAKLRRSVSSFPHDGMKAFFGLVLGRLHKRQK
The data set can be described thus: Inhibition of Toxoplasma gondii FPPS.

Data set [10] has as its system Trypanosoma cruzi. Nature of the data set: Antimicrobial activity against Trypanosoma cruzi CL amastigotes infected in african green monkey Vero cells at 10 uM measured on day 3 by fluorescence assay. The format is functional. The conditions noted are these: 72 h. The method in brief: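 Vero host cells, gamma-irradiated (2,000 Rads), seeded at 3.4×10^4/well in RPMI with 10% FBS and incubated overnight at 35 °C, 7% CO2. […] Compounds were added in RPMI, in quadruplicate, with no-parasite background and no-drug controls. Fluorescence was read at day 3 post-infection.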

In data set [11] the test system is Vero. The data set can be described thus: Cytotoxicity against african green monkey Vero cells at 10 uM. The format is cell-based. Particulars: chlorocebus sabaeus.
For data set [12], the system named is Toxoplasma gondii. The data set can be described thus: Antimicrobial activity against Toxoplasma gondii tachyzoites expressing red fluorescence protein infected in hTerT cells at 10 uM measured daily by fluorescence assay. In kind it is functional.

On to `CCCCCCCCCCCCNCC(P(=O)(O)O)P(=O)(O)O`, for which the EC50 with Trypanosoma cruzi [1] came out at 0.67 µM.

For the compound `CCCCCCCNCC(O)(P(=O)(O)O)P(=O)(O)O`, the EC50 is > 20 µM in the data set with Trypanosoma cruzi [2] and ≥ 10 µM in the data set on Toxoplasma gondii [3]. In data set [4], the IC50 was > 10 µM. For the same compound, the Activity entry (in data set [5]; in the data set on Vero [6]) was “Non-toxic” throughout.

With `CCCCCCNCC(P(=O)(O)O)P(=O)(O)O`, the Ratio in the data set on Trypanosoma cruzi [7] worked out at 15. Moreover, in the data set with Trypanosoma cruzi [8], the EC50 came to 0.84 µM.

`CCCCCCCCC(F)(P(=O)(O)O)P(=O)(O)O`: half-maximal inhibition in data set [9] (IC50) required 0.035 µM.

Take `CCCCCCCCCC(F)(P(=O)(O)O)P(=O)(O)O`: in data set [9], half-maximal inhibition (IC50) was put at 0.06 µM.

For the compound `CCCCCNCC(O)(P(=O)(O)O)P(=O)(O)O`, the IC50 in data set [9] was 0.067 µM; in data set [4], > 10 µM. For the same compound, the values for the EC50 in the data set on Trypanosoma cruzi [2] and in the data set with Toxoplasma gondii [3] were > 20 µM and > 10 µM, respectively. For the same compound, the Activity entry (in data set [5]; in the data set with Vero [6]) was “Non-toxic” throughout.

`CCCCCCNCC(O)(P(=O)(O)O)P(=O)(O)O`: the half-inhibitory concentration (IC50) in data set [9] is 0.051 µM; in data set [4] it was > 10 µM. In addition, the EC50 in the data set with Trypanosoma cruzi [2] was > 20 µM; in the data set on Toxoplasma gondii [3] it was 4.68 µM. Moreover, the Activity entry (in [5]; in the data set on Vero [6]) was “Non-toxic” each time.

As for `CCCCCCCCNCC(O)(P(=O)(O)O)P(=O)(O)O`, the IC50 in data set [9] is 0.039 µM; in data set [4], > 10 µM. The same compound came in with an inhibition at 10 µM with Trypanosoma cruzi [10] of 46%. Besides, the EC50 in the data set on Toxoplasma gondii [3] worked out at 2 µM. Also, the Activity result is reported as “Toxic” with Vero [11], “Non-toxic” in data set [5] and “Non-toxic” in the data set with Vero [6].

Consider `CCCCCCCCCCNCC(O)(P(=O)(O)O)P(=O)(O)O`, for which the inhibition at 10 µM in the data set with Toxoplasma gondii [12] amounted to 14.9%; in the data set on Trypanosoma cruzi [10] it was 42%. Also, the IC50 is 0.125 µM in data set [9] and > 10 µM in data set [4]. Also, the Activity result (in data set [5]; in the data set with Vero [6]) was “Non-toxic” in each case.

As to `O=C(Cn1ccnc1[N+](=O)[O-])NCc1ccccc1` [BENZNIDAZOLE], the EC50 came out at 1.44 µM in the data set on Trypanosoma cruzi [2] and 2.77 µM in the data set on Trypanosoma cruzi [1].

As for `O=P(O)(O)C(O)(Cc1cccnc1)P(=O)(O)O` [RISEDRONIC ACID], the EC50 in the data set on Toxoplasma gondii [3] turned out to be 2.4 µM.
